Data as given in ChEMBL document CHEMBL1275391, “Design, synthesis, and preclinical evaluation of new 5,6- (or 6,7-) disubstituted-2-(fluorophenyl)quinolin-4-one derivatives as potent antitumor agents” (J Med Chem, 2010).

Legend:
[1] = test system: OVCAR-4; test: Growth inhibition of human OVCAR4 cells; format: functional
[2] = test system: MCF7; test: Growth inhibition of human MCF7 cells; format: functional
[3] = test system: SK-MEL-2; test: Growth inhibition of human SK-MEL-2 cells; format: functional
[4] = target: Insulin-like growth factor 1 receptor (Homo sapiens) (UniProt P08069); test: Inhibition of tyrosine phosphorylation of IGF1R in human Hep3B cells assessed as decrease of phosphorylated IGF1R level after 12 hrs by Western blotting; format: cell-based; settings: Hep 3B2
Method in brief: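 Hep3B cells were exposed to a range of concentrations for 12 h at 37 C, with DMSO as vehicle control. They were lysed in Tris-HCl pH 7.9 buffer containing Triton X-100, SDS, NaF, orthovanadate and protease inhibitors, then centrifuged. Lysates were immunoblotted with anti-pY1135/1136-IGF-1R, and IGF-1R β-subunit served as loading control.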

[5] = test system: A549; test: Growth inhibition of human A549 cells; format: functional
[6] = test system: CAKI-1; test: Growth inhibition of human Caki1 cells; format: functional
[7] = test system: A498; test: Growth inhibition of human A498 cells; format: functional
[8] = test system: CCRF-CEM; test: Growth inhibition of human CCRF-CEM cells; format: functional
[9] = test system: OVCAR-5; test: Growth inhibition of human OVCAR5 cells; format: functional
[10] = Growth inhibition of human […] cells; format: functional
[11] = test system: SNB-19; test: Growth inhibition of human SNB19 cells; format: functional
[12] = test system: UO-31; test: Growth inhibition of human UO31 cells; format: functional
[13] = test system: MDA-MB-468; test: Growth inhibition of human MDA-MB-468 cells; format: functional
[14] = test system: NCI-H460; test: Cytotoxicity against human H460 cells after 48 hrs by MTT assay; format: functional, cell-based; settings: NCI-H460, 48 h
Method in brief: (§1)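 Cells exposed to a range of compound concentrations for 48 h, washed once with PBS, then incubated with MTT for 2 h. Formazan dissolved in DMSO and absorbance read at 570 nm. IC50 taken as the concentration giving 50% inhibition of proliferation.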

[15] = test system: EKVX; test: Growth inhibition of human EKVX cells; format: functional
[16] = test system: SNB-75; test: Growth inhibition of human SNB75 cells; format: functional
[17] = test system: NCI-H322M; test: Growth inhibition of human NCI-H322M cells; format: functional
[18] = test system: MOLT-4; test: Growth inhibition of human MOLT4 cells; format: functional
[19] = test system: HL-60; test: Cytotoxicity against human HL60 cells after 48 hrs by MTT assay; format: functional, cell-based; settings: HL-60, 48 h; method in brief: as §1
[20] = test system: HT-29; test: Growth inhibition of human HT-29 cells; format: functional
[21] = test system: COLO 205; test: Growth inhibition of human COLO205 cells; format: functional
[22] = test system: PC-3; test: Growth inhibition of human PC3 cells; format: functional
[23] = test system: T47D; test: Growth inhibition of human T47D cells; format: functional
[24] = test system: HCC 2998; test: Growth inhibition of human HCC2998 cells; format: functional
[25] = test system: NCI/ADR-RES; test: Growth inhibition of human NCI/ADR-RES cells; format: functional
[26] = target: CYP1A2 (Homo sapiens, UniProt P05177); test: Inhibition of human CYP1A2 at 10 uM; format: ADME
[27] = target: UGT1A1 (Homo sapiens, UniProt P22309); test: Inhibition of human UGT1A1 at 10 uM
[28] = test system: MDA-MB-435; test: Growth inhibition of human MDA-MB-435 cells; format: functional
[29] = target: Phosphodiesterase 4 (Homo sapiens) (UniProt P27815+Q08499+Q07343+Q08493); test: Inhibition of human PDE4 at 10 uM; format: protein assay
[30] = test system: M14; test: Growth inhibition of human M14 cells; format: functional
[31] = test system: NCI-H226; test: Growth inhibition of human NCI-H226 cells; format: functional
[32] = test system: U-251; test: Growth inhibition of human U251 cells; format: functional
[33] = test system: ACHN; test: Growth inhibition of human ACHN cells; format: functional
[34] = test system: SN12C; test: Growth inhibition of human SN12C cells; format: functional
[35] = test system: HOP-92; test: Growth inhibition of human HOP92 cells; format: functional
[36] = test system: SF-295; test: Growth inhibition of human SF295 cells; format: functional
[37] = test system: SK-MEL-5; test: Growth inhibition of human SK-MEL-5 cells; format: functional
[38] = test system: LOX IMVI; test: Growth inhibition of human LOXIMVI cells; format: functional
[39] = test system: HL-60(TB); test: Growth inhibition of human HL-60(TB) cells; format: functional
[40] = test system: HCT-116; test: Cytotoxicity against human HCT116 cells after 48 hrs by MTT assay; format: functional, cell-based; settings: HCT-116, 48 h; method in brief: as §1
[41] = read-out: pLC50 (the source's name) (converted)

Chain of UGT1A1 (P22309 whole entry): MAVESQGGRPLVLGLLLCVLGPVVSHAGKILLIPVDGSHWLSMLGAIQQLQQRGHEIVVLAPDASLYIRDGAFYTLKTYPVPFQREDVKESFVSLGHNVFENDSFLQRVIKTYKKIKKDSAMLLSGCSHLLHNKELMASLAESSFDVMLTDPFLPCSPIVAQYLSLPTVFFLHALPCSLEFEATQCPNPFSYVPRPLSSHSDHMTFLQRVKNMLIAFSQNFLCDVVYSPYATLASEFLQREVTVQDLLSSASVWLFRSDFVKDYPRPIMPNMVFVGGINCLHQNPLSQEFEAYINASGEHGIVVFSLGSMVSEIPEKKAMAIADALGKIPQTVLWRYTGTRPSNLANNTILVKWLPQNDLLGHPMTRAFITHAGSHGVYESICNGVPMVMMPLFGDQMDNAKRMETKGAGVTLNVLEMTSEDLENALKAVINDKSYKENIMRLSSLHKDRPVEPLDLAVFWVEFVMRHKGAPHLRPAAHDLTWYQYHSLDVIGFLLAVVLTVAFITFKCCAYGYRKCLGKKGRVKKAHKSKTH
Chain of Insulin-like growth factor 1 receptor (Homo sapiens) (P08069 31-736 limits assumed): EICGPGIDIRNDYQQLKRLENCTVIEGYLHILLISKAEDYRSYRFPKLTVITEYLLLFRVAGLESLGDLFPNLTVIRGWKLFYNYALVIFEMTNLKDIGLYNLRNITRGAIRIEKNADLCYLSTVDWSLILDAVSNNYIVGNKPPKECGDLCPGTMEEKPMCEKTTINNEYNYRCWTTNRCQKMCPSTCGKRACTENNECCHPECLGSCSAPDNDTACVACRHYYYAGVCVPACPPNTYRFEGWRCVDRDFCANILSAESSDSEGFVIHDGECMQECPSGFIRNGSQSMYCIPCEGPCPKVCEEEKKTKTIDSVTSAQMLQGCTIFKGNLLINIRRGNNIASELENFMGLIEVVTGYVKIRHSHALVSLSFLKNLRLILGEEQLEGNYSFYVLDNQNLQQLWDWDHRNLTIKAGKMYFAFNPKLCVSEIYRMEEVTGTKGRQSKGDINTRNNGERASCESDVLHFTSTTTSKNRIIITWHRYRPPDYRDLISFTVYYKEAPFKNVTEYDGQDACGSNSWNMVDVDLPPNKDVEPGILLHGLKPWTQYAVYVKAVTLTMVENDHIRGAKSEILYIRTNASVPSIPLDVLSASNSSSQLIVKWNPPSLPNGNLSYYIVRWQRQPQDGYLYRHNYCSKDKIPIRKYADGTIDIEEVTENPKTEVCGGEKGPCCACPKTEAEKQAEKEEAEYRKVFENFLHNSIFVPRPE
Chain of Insulin-like growth factor 1 receptor (Homo sapiens) (P08069 741-1367 limits assumed): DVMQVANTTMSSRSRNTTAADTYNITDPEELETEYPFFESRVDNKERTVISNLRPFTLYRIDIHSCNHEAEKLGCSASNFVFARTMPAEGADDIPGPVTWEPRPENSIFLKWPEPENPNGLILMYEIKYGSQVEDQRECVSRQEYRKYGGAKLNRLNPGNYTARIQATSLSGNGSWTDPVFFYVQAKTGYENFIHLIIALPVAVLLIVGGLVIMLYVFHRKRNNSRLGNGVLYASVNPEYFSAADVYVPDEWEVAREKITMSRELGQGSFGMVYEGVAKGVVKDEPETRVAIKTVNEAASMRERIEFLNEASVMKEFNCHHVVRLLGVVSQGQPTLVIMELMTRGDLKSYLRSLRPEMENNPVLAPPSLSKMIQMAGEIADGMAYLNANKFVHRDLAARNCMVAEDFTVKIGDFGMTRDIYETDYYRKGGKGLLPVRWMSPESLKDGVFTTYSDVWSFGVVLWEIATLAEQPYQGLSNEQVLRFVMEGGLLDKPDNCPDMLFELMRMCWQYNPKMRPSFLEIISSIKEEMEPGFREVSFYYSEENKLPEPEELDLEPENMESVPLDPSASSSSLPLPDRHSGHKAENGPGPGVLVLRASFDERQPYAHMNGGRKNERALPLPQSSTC
Chain of CYP1A2 (P05177 whole entry): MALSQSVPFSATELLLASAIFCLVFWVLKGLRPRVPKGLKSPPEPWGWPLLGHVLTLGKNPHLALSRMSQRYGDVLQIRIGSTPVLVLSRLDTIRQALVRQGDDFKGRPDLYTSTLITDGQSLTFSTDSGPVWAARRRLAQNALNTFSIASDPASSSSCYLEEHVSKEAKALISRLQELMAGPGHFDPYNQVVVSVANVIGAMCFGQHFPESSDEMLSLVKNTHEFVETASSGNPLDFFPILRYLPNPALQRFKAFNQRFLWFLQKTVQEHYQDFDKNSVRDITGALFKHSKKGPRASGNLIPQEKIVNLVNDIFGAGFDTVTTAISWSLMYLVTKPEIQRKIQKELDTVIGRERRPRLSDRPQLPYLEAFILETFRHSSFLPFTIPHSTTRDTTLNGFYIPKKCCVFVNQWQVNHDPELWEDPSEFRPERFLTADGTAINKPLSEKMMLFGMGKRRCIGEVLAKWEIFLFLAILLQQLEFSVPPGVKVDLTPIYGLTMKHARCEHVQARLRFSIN

COc1ccc2[nH]c(-c3cccc(F)c3)cc(=O)c2c1O
GI50 [1]: 43.6 nM | CC50 [1, 41]: > 100000 nM | TGI ([1]; read-out: pTGI (converted)): 9120 nM | GI50 [2]: 30.2 nM | CC50 [2, 41]: > 100000 nM | TGI ([2]; read-out: pTGI): > 100000 nM | GI50 [3]: 72.4 nM | CC50 [3, 41]: 77600 nM | TGI ([3]; read-out: pTGI (converted)): 15800 nM | inhibition [4]: Dose-dependent effect | GI50 [5]: 41.7 nM | CC50 [5, 41]: 93300 nM | TGI ([5]; read-out: pTGI (converted)): 14800 nM | GI50 [6]: 46.8 nM | CC50 [6, 41]: > 100000 nM | TGI ([6]; read-out: pTGI (converted)): 22900 nM | GI50 [7]: 24.6 nM | CC50 [7, 41]: 41700 nM | TGI ([7]; read-out: pTGI (converted)): 209 nM | GI50 [8]: 34.7 nM | CC50 [8, 41]: > 100000 nM | TGI ([8]; read-out: pTGI): > 100000 nM | CC50 [9, 41]: 46800 nM | TGI ([9]; read-out: pTGI (converted)): 15800 nM | GI50 [10]: 33.1 nM | CC50 [10, 41]: > 100000 nM | TGI ([10]; read-out: pTGI (converted)): 16200 nM | GI50 [11]: 28.8 nM | CC50 [11, 41]: > 100000 nM | TGI ([11]; read-out: pTGI (converted)): 437 nM | GI50 [12]: 51.3 nM | CC50 [12, 41]: 39800 nM | TGI ([12]; read-out: pTGI (converted)): 10200 nM | GI50 [13]: 39.8 nM | CC50 [13, 41]: 851 nM | TGI ([13]; read-out: pTGI (converted)): 219 nM | IC50 [14]: 80 nM | GI50 [15]: 45.7 nM | CC50 [15, 41]: > 100000 nM | TGI ([15]; read-out: pTGI): > 100000 nM | GI50 [16]: 15.1 nM | CC50 [16, 41]: 44700 nM | TGI ([16]; read-out: pTGI (converted)): 58.9 nM | GI50 [17]: 851 nM | CC50 [17, 41]: > 100000 nM | TGI ([17]; read-out: pTGI): > 100000 nM | GI50 [18]: 47.9 nM | CC50 [18, 41]: > 100000 nM | TGI ([18]; read-out: pTGI (converted)): 19100 nM | IC50 [19]: 30 nM | GI50 [20]: 28.8 nM | CC50 [20, 41]: 15500 nM | TGI ([20]; read-out: pTGI (converted)): 75.9 nM | GI50 [21]: 25.1 nM | CC50 [21, 41]: 832 nM | TGI ([21]; read-out: pTGI (converted)): 66.1 nM | GI50 [22]: 32.4 nM | CC50 [22, 41]: 70800 nM | TGI ([22]; read-out: pTGI (converted)): 15500 nM | GI50 [23]: 28.2 nM | CC50 [23, 41]: 87100 nM | GI50 [24]: 32.4 nM | CC50 [24, 41]: 16200 nM | TGI ([24]; read-out: pTGI (converted)): 66.1 nM | GI50 [25]: 20.9 nM | CC50 [25, 41]: 40700 nM | TGI ([25]; read-out: pTGI (converted)): 53.7 nM | inhibition at 10 µM [26]: 85% | inhibition at 10 µM [27]: 86% | GI50 [28]: < 10 nM | CC50 [28, 41]: > 100000 nM | TGI ([28]; read-out: pTGI (converted)): 45.7 nM | inhibition [29]: 55% | GI50 [30]: 19.1 nM | CC50 [30, 41]: 70800 nM | GI50 [31]: 1820 nM | CC50 [31, 41]: > 100000 nM | TGI ([31]; read-out: pTGI (converted)): 31600 nM | GI50 [32]: 42.7 nM | CC50 [32, 41]: 55000 nM | TGI ([32]; read-out: pTGI (converted)): 14500 nM | GI50 [33]: 97.7 nM | CC50 [33, 41]: > 100000 nM | TGI ([33]; read-out: pTGI (converted)): 33900 nM | GI50 [34]: 61.7 nM | CC50 [34, 41]: > 100000 nM | TGI ([34]; read-out: pTGI (converted)): 38000 nM | GI50 [35]: 4900 nM | CC50 [35, 41]: > 100000 nM | TGI ([35]; read-out: pTGI (converted)): 36300 nM | GI50 [36]: 25.7 nM | CC50 [36, 41]: 53700 nM | TGI ([36]; read-out: pTGI (converted)): 10500 nM | GI50 [37]: 29.5 nM | CC50 [37, 41]: 18200 nM | TGI ([37]; read-out: pTGI (converted)): 200 nM | GI50 [38]: 91.2 nM | CC50 [38, 41]: > 100000 nM | TGI ([38]; read-out: pTGI (converted)): 57500 nM | GI50 [39]: 22.4 nM | CC50 [39, 41]: > 100000 nM | TGI ([39]; read-out: pTGI (converted)): 63.1 nM | IC50 [40]: 70 nM
